Source: PubChem (Broad Institute)
An excerpt weighted towards active compounds, which were near 1.6% of everything screened.
SR-BI HDL uptake – inhibitors of mouse SR-BI mediated HDL lipid uptake; ldlA[mSR-BI] CHO cells, DiI-HDL uptake fluorescence, 3 h; Q61009; inhibition, % at 12.5 µM; 320,000 compounds, 0.96% hits;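 active = mean replicate inhibition of at least 70% and a set share of replicates each scoring 70 or more; inconclusive = meets just one of the two criteria; inactive = fails both criteria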;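 also: 0% = median of neutral control wells and 100% = median of positive control wells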
dFosB act-1 – activators of mouse delta FosB homodimer; P13346; purified delta FosB, TAMRA-CDK5 oligo fluorescence polarization; percent of positive-control signal above neutral wells; activation, % at 25 µM; 340,000 compounds, 0.99% hits; AID 493131;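 active = mean activation above about 17%, with every replicate also reaching it, limit read from the data, passing the limit was not always enough; inconclusive = only one of the two conditions met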
SR-BI uptake up – activators of SR-BI mediated HDL lipid uptake. CHO ldlA[mSR-BI] cells, DiI-HDL uptake fluorescence, 3 h; 100 = double the neutral-control signal. activation, % at 12.5 µM. 320,000 compounds, 0.096% hits;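 active = mean replicate activation of at least 60% and every replicate at or above 60%; inconclusive = mean or all-replicate condition met, but not both; inactive = mean below 60% and not all replicates reaching 60%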;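 also: 0% = median plate neutral-control signal and 100% = twice that signal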
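System: CHO ldlA[mSR-BI] cells / Medium: HEPES-buffered (25 mM, pH 7.4) F12 plus 0.5% BSA / Probe or stimulus: labelled HDL, 10 µg/mL / Doses: single compound concentration, delivered by pin transfer / Schedule: 3 h, 37 °C / Measured by: DiI fluorescence, bottom read / Measure: cell-associated DiI fluorescence as measure of HDL uptake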
S100A4 MyoIIA – inhibitors of human S100A4 binding to myosin IIA peptide; 360,000 compounds, 0.14% hits; AID 652163; inhibition, % at 10.7 µM; S100A4/TAMRA-MyoIIA peptide fluorescence polarization;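 active = mean inhibition of at least 70% across replicates, with every replicate also reaching that level; inconclusive = mean inhibition reaches 70% but some replicates fall short; inactive = mean inhibition below 70%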
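Test system: S100A4 monomer protein. Medium: HEPES buffer with Ca2+, pH 7.2. Reagent: fluorescent myosin IIA peptide, 5 nM. Compound dosing: single-point compound testing. Timing: 5 min between mix addition and reading. Benchmarks: DMSO neutral and TFP positive wells.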
PvdQ acylase – blocks Pseudomonas aeruginosa PvdQ acylase activity; AID 488965; purified PvdQ acylase, fluorescence plate reader; inhibition, % at 10 µM; 340,000 compounds, 0.063% hits; in the data active = inhibition above about 30%, passing the limit was not always enough; inconclusive = no clear call, values can overlap the other calls;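 also: 0% = vehicle neutral wells and 100% = reference inhibitor wells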
RAD54 inh – blocks human RAD54 Holliday junction branch migration | Q92698 | FAM/BHQ fluorescence | inhibition, % at 10.4 µM | 360,000 compounds, 0.14% hits;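 active = mean normalized replicate activity at least 40 and at least half of replicates scoring 40 or more; inconclusive = only one of the two criteria met; inactive = mean below 40 and under half of replicates reaching 40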;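 also: 0% = median of neutral control wells and 100% = median of positive control wells; inhibitors cause a drop in the FAM fluorescence signal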
Target sequence (Q92698 whole entry, looked up): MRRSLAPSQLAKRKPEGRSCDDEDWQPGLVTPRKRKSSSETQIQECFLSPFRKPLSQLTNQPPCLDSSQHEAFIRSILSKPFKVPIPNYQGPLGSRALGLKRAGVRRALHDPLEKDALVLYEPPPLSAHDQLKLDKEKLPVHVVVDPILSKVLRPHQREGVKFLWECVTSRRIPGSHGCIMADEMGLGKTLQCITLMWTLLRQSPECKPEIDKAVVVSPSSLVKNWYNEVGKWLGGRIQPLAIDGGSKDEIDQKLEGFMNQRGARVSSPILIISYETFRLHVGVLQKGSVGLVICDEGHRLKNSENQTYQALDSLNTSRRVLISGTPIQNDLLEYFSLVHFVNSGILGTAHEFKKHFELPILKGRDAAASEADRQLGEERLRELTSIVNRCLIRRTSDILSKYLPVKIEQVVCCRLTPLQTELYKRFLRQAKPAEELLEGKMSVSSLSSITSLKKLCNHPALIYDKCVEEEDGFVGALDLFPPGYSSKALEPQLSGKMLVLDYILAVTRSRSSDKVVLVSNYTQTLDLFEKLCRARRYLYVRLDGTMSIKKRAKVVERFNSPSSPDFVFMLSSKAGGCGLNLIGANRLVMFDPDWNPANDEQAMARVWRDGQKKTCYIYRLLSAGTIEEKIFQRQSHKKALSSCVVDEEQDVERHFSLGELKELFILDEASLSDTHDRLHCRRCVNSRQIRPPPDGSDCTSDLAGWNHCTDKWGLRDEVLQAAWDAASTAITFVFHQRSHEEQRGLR
dFosB act-2 – activators of mouse delta FosB homodimer DNA binding. purified delta FosB, TAMRA-CDK5 oligo fluorescence polarization; normalised: neutral wells 0, positive control 100. 2,400 tested, under 10 active. AID 588690. activation, % at 24.9 µM. shares compounds with dFosB act-1;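 active = highest replicate activation at or above 34% and every replicate reaching that threshold; inconclusive = meets only one of the two criteria; inactive = meets neither criterion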;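 also: higher polarization means more probe DNA bound by delta FosB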
* = called active by the depositor; ? = inconclusive; / = not tested or not shown.

SMILES	SR-BI HDL uptake	dFosB act-1	SR-BI uptake up	S100A4 MyoIIA	PvdQ acylase	RAD54 inh	dFosB act-2
Cc1ccc(NC(=O)Cn2c(=O)n(CCCC(=O)NCc3ccco3)c(=O)c3ccccc32)cc1	5	32*	-5	/	-7	8	-3
C[C@@H]1CN([C@H](C)CO)C(=O)c2cc(NC(=O)Cc3ccccc3)ccc2O[C@H]1CN(C)S(=O)(=O)c1ccc(F)cc1	/	/	/	5	/	0	/
COc1ccc(Cl)c2sc(N(CCN(C)C)C(=O)CCS(=O)(=O)c3ccc(C)cc3)nc12	-34	82*	34	3	-6	/	3
CSC1=N/C(=C\c2c(F)cccc2Cl)C(=O)S1	-46	3	46	/	-9	/	/
COCC#Cc1ccc2c(c1)O[C@@H](CN(C)Cc1ccc3c(c1)OCO3)[C@H](C)CN([C@H](C)CO)S2(=O)=O	/	/	/	-1	/	0	/
CCC(=O)N[C@@H]1CC[C@@H](CCNS(=O)(=O)c2ccc(Cl)cc2)O[C@H]1CO	/	/	/	8	/	1	/
C[C@H]1CN([C@@H](C)CO)C(=O)c2cc(NS(=O)(=O)c3cccs3)ccc2O[C@@H]1CN(C)Cc1ccc(Cl)c(Cl)c1	/	/	/	4	/	-8	/
COCCNC(=S)Nc1ccc2nc(N3CCN(C)CC3)cc(C)c2c1	-1	8	1	6	12	22	/
Cc1ccc(Cn2c(=O)n(-c3ccccc3)c(=O)c3ccc(C(=O)NCc4ccco4)cc32)cc1	-8	26*	8	0	12	-9	7
O=C(NC[C@H]1CC[C@H]2[C@H](CN2C(=O)Cc2ccncc2)O1)C1CCOCC1	/	/	/	-1	/	/	/
O=C(CCN1C(=O)/C(=C\c2ccccc2)SC1=S)Nc1ccc(C(=O)O)cc1	2	-1	-2	-3	-6	1	/
COCC(=O)Nc1ccc2c(c1)[C@H]1C[C@H](CC(=O)NCCN3CCCCC3)O[C@@H](CO)[C@H]1O2	/	/	/	4	/	-15	/
Cc1cn(-c2cc(NC(=O)c3ccc(C)c(NC(=O)c4cccc(-c5cn[nH]c(=O)c5)c4)c3)cc(C(F)(F)F)c2)cn1	65	41*	-65	/	1	-4	1
Nc1nonc1-n1nnc(C(=O)N/N=C/c2ccc(OCc3ccccc3)cc2)c1COc1ccc(F)cc1	59	0	-59	1	-16	1	/
COc1ccc(Cl)cc1NC(=O)c1[nH]c(C)c(C(C)=O)c1C	9	36*	-9	-3	-2	0	4
CCOC(=O)c1c(C)nc2sc(C(=O)Nc3ccc(C(C)=O)cc3)c(N)c2c1-c1ccc(OC)cc1	9	19*	-9	/	4	/	0
CC(C)COc1ccc(-c2nn(-c3ccccc3)cc2C(=O)Nc2nccs2)cc1	-12	39*	12	/	-12	-10	1
CCOc1cccc(-c2cc(C(=O)N/N=C/c3ccc(OC)c(CN4CCOCC4)c3)c3ccccc3n2)c1	38	39*	-38	/	-6	/	3
Cc1cccc2c(N)c3c(nc12)CCCC3 (tested in a mixture with another compound)	-3	-5	3	4	-8	17	/
CC(/C=C/c1ccccc1)=N\NC(=S)NC(C)C	17	-5	-17	3	10	-6	/
COc1cccc(C(=O)NCCS(=O)(=O)N2CCc3ccccc3C2)c1	-19	-5	19	4	-1	0	/
CCOc1cc(/C=N/NC(=O)C(=O)NCc2ccc3c(c2)OCO3)ccc1OCC(=O)N1CCOCC1	6	20*	-6	0	-13	1	0
COn1c(-c2ccccc2)nc2ccc(Cl)cc21	5	-5	-5	/	-4	-4	/
COc1ccc(/C=N/NC(=O)c2ccccc2NC(=O)c2ccco2)c(OC)c1	23	84*	-23	-1	-13	/	2
O=C(Nc1cccc(NC(=O)c2ccc(Br)o2)n1)c1ccc(Br)o1	67	34*	-67	/	-12	8	1
SMILES	SR-BI HDL uptake	dFosB act-1	SR-BI uptake up	S100A4 MyoIIA	PvdQ acylase	RAD54 inh	dFosB act-2
CCN(CC)CCN(C(=O)c1ccc2c(c1)CCCC2)c1nc2ccc(OC)cc2s1	40	23*	-40	-6	14	11	1
COc1ccc(OC)c(NC(=O)C(C)OC(=O)c2cc3ccccc3[nH]2)c1 (stereo unspecified)	28	19*	-28	1	-3	-3	3
Oc1ccc(Cl)cc1-c1cc(-c2cccc(Br)c2)n[nH]1	63	46*	-63	/	-17	12	-1
C[C@@H]1CCCCO[C@H](CN(C)Cc2ccccc2)[C@H](C)CN([C@H](C)CO)C(=O)c2cc(NC(=O)c3ccccc3)ccc2O1	/	/	/	/	/	2	/
CN1/C(=C\C(=O)c2ccco2)C(C)(C)c2ccccc21	-38	24*	38	-78	-10	-43	0
Cc1cc2ccccc2c(=O)n1CC(=O)Nc1ccc2c(c1)OCCO2	5	19*	-5	/	-17	4	0
C[C@H](CO)N1C[C@H](C)[C@@H](CN(C)Cc2ccc3c(c2)OCO3)Oc2ccc(NC(=O)CCN3CCOCC3)cc2C1=O	/	/	/	-17	/	-9	/
O=C(C1CC1)N1CC[C@@H]2[C@H](CO)Nc3ccc(C4=CCCCC4)cc3[C@@H]21	/	/	/	12	/	/	/
COCC#Cc1cnc2c(c1)C(=O)N([C@@H](C)CO)C[C@@H](C)[C@H](CN(C)C(=O)Nc1cccc(F)c1)O2	/	/	/	-8	/	-7	/
O=C(Nc1ccc(S(=O)(=O)Nc2nccs2)cc1)c1cccc(N2C(=O)c3ccccc3C2=O)c1	5	-13	-5	-5	-15	/	/
O=C1C2CCCCN2C(=O)N1CCN1CCN(c2ccc([N+](=O)[O-])cc2)CC1 (stereo unspecified)	45	3	-45	/	-13	-1	/
Cc1ccc(-n2c(O)c(C=NCc3ccccn3)c3ccccc3c2=O)cc1	12	26*	-12	11	0	1	5
O=C(CCN1C(=O)/C(=C\c2ccc(F)cc2)SC1=S)Nc1ccccc1	/	-2	/	-2	-17	-16	/
COc1ccc(N2C(=O)C(CC(=O)Nc3ccc(Cl)cc3)N(NC(=O)c3cccc(F)c3)C2=S)cc1 (stereo unspecified)	3	25*	-3	-31	-7	-8	-6
Nc1c(C(=O)NCCN2CCOCC2)c2nc3ccccc3nc2n1CCc1ccccc1	-9	-2	9	/	-18	5	/
Cc1ccccc1Oc1cccc(C(=O)/C(C#N)=C/N(C)C)c1	8	-3	-8	/	8	-8	/
